According to ChEMBL document CHEMBL6115033, “Discovery of a Pyrazolopyridinone-Based MYC Inhibitor That Selectively Engages Intracellular c-MYC and Disrupts MYC-MAX Heterodimerization” (J Med Chem, 2025):
Activity calls are given as the source filed them. No cut-off for these calls is given here.

Experiments:
[1] = tested on: MDA-MB-468; experiment: Induction of apoptosis in human MDA-MB-468 cells assessed as effect on cleaved PARP level at 50 uM incubated for 24 hrs
[2] = tested on: MDA-MB-468; experiment: Downregulation of CDK1 mRNA expression in human MDA-MB-468 cells at 25 uM incubated for 12 hrs by qRT-PCR analysis; format: functional, cell-based
Procedure, shortened: (§1)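 Cells (500,000/well) were cultured with or without 25 µM for the indicated time. Total RNA was extracted with TRIzol and reverse-transcribed. qPCR used SYBR green with target-gene primers, reported as ΔΔCT.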

[3] = Induction of apoptosis in human P493-6 cells assessed as necrotic cells at 50 uM incubated for 24 hrs by Annexin V/PI staining based flow cytometry analysis (reference value: 0.11 %); format: functional
[4] = Induction of apoptosis in human P493-6 cells assessed as late apoptotic cells at 25 uM incubated for 24 hrs by Annexin V/PI staining based flow cytometry analysis (reference value: 6.52 %); format: functional
[5] = tested on: MDA-MB-468; experiment: Induction of apoptosis in human MDA-MB-468 cells cultured as 3D spheroids assessed as inhibition of cell growth incubated for 5 days; format: functional, cell-based; settings: time 5.0 day
Procedure, shortened: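 Cells plated at 4000 per well in low-attachment 24-well plates and grown in Mammocult medium for 48 h to form mammospheres. Spheres then exposed to 25 uM compound for 5 days, with untreated control wells. Read-out was imaging of the mammospheres formed.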

[6] = tested on: MDA-MB-468; experiment: Induction of apoptosis in human MDA-MB-468 cells assessed as effect on PARP level at 50 uM incubated for 24 hrs
[7] = target: T1, c-Myc/c-Max (Homo sapiens) (UniProt P01106+P61244); experiment: Disruption of MYC-MAX interaction in human MDA-MB-468 cells at 25 uM incubated for 3 to 12 hrs by Western blot analysis; format: cell-based; settings: time 3-12 hrs
T1 sequence (P01106 whole entry): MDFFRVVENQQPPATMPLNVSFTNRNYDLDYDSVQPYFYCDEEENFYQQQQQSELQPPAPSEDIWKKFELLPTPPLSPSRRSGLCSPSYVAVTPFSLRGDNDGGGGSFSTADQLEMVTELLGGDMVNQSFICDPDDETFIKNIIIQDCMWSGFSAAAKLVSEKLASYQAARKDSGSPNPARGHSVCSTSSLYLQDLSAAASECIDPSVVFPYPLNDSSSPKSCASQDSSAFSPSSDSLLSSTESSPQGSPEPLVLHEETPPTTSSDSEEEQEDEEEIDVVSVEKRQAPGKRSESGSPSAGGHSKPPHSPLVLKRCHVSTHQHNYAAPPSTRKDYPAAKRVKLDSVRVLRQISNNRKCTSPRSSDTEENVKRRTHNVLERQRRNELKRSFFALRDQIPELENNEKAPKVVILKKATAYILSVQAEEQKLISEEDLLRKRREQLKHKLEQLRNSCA
T1 sequence (P61244 2-160 partner limits assumed): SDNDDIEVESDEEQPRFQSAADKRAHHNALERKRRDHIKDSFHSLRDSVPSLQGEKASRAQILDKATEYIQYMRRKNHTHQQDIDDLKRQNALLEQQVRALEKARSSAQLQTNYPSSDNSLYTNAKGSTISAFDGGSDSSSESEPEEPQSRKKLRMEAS
Procedure, shortened: (§2)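 Cells were given 25 µM or DMSO for 0, 3, 5 and 12 h. Cytoplasmic and nuclear lysate fractions were pooled. 2 mg protein was immunoprecipitated with MYC antibody overnight, then protein A/G beads for 4 h at 4 °C. Bound MAX was detected by western blot and quantified relative to MYC; MAX input was also measured.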

[8] = tested on: MDA-MB-231; experiment: Antiproliferative activity against human MDA-MB-231 cells assessed as cell viability incubated for 96 hrs by MTT assay; format: functional, cell-based; settings: MDA-MB-231, 96 h
Procedure, shortened: (§3)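 Adherent cells (2000/well) attached overnight, then exposed to compounds at 0.14–100 µM for 96 h in DMEM with 10% FBS. MTT at 0.5 mg/mL for 4 h in the dark, formazan dissolved in DMSO, absorbance at 570 nm. Compounds were freshly prepared in DMSO, with DMSO below 1%.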

[9] = tested on: MCF7; experiment: Antiproliferative activity against human MCF7 cells assessed as cell viability incubated for 96 hrs by MTT assay; format: functional, cell-based; settings: MCF7, 96 h
Procedure, shortened: as §3

[10] = Induction of apoptosis in human P493-6 cells assessed as viable cells at 25 uM incubated for 24 hrs by Annexin V/PI staining based flow cytometry analysis (reference value: 90.8%); format: functional; settings: read-out: Activity
[11] = tested on: MDA-MB-468; experiment: Antitumor activity against human MDA-MB-468 cells xenografted in mouse assessed as upregulation of caspase-3 expression at 10 mg/kg, sc measured at 14 to 26 days by IHC analysis; settings: time 14-26 day
[12] = tested on: MDA-MB-468; experiment: Antitumor activity against human MDA-MB-468 cells xenografted in mouse assessed as reduction in mYC expression at 10 mg/kg, sc measured at 14 to 26 days by IHC analysis; settings: time 14-26 day
[13] = Antiproliferative activity against human P493-6 cells expressing MYC assessed as inhibition of cell proliferation incubated for 96 hrs by cell titer glo assay; format: functional, cell-based; settings: P493-6, 96 h
Procedure, shortened: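 P493-6 cells (3000/well, RPMI) were seeded overnight at 37 °C, then given compounds at final 0.14–100 µM for 96 h. MYC-off cells were pretreated with 0.1 µg/mL tetracycline for 72 h. Read-out was CellTiter-Glo luminescence after equilibration to room temperature. IC50 was determined in high-MYC and MYC-off cells.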

[14] = tested on: MDA-MB-468; experiment: Antitumor activity against human MDA-MB-468 cells xenografted in mouse assessed as reduction in Ki67 expression at 10 mg/kg, sc measured at 14 to 26 days by IHC analysis; settings: time 14-26 day
[15] = tested on: MDA-MB-468; experiment: Downregulation of SKP2 mRNA expression in human MDA-MB-468 cells at 25 uM incubated for 12 hrs by qRT-PCR analysis; format: functional, cell-based
Procedure, shortened: as §1

[16] = target: T1, c-Myc/c-Max (Homo sapiens); experiment: Disruption of MYC-MAX interaction in human P493-6 cells assessed as reduction in myc level at 25 uM; format: cell-based
[17] = tested on: MDA-MB-468; experiment: Antiproliferative activity against human MDA-MB-468 cells assessed as cell viability incubated for 96 hrs by MTT assay; format: functional, cell-based; settings: MDA-MB-468, 96 h
Procedure, shortened: as §3

[18] = Induction of apoptosis in human P493-6 cells assessed as viable cells at 50 uM incubated for 24 hrs by Annexin V/PI staining based flow cytometry analysis (reference value: 90.8%); format: functional; settings: read-out: Activity
[19] = tested on: MDA-MB-468; experiment: Downregulation of CDK1 mRNA expression in human MDA-MB-468 cells at 25 uM incubated at 48 hrs by qRT-PCR analysis; format: functional, cell-based
Procedure, shortened: as §1

[20] = tested on: P493-6; experiment: Downregulation of CDK2 mRNA expression in human P493-6 cells at 25 uM incubated for 12 hrs by qRT-PCR analysis; format: functional, cell-based
Procedure, shortened: as §1

[21] = target: T1, c-Myc/c-Max (Homo sapiens); experiment: Disruption of MYC-MAX interaction in human MDA-MB-468 cells assessed as reduction in myc level at 25 uM; format: cell-based
[22] = target: T1, c-Myc/c-Max (Homo sapiens); experiment: Disruption of MYC-MAX interaction in human P493-6 cells at 25 uM incubated for 3 to 12 hrs by Western blot analysis; format: cell-based; settings: time 3-12 hrs
Procedure, shortened: as §2

[23] = tested on: MDA-MB-468; experiment: Downregulation of E2F2 mRNA expression in human MDA-MB-468 cells at 25 uM incubated for 12 hrs by qRT-PCR analysis; format: functional, cell-based
Procedure, shortened: as §1

[24] = tested on: P493-6; experiment: Downregulation of SKP2 mRNA expression in human P493-6 cells at 25 uM incubated for 12 hrs by qRT-PCR analysis; format: functional, cell-based
Procedure, shortened: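 P493-6 cells seeded at 500,000 per well and cultured with or without 25 uM compound for the indicated time. Total RNA extracted with TRIzol. Reverse transcription at 25 °C for 10 min, 37 °C for 120 min, then 85 °C for 5 min. SYBR green qPCR used primers for MYC target genes. Relative mRNA expressed as ΔΔCT.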

[25] = tested on: MDA-MB-468; experiment: Downregulation of CDC25C mRNA expression in human MDA-MB-468 cells at 25 uM incubated for 12 hrs by qRT-PCR analysis; format: functional, cell-based
Procedure, shortened: as §1

[26] = tested on: MDA-MB-468; experiment: Downregulation of SKP2 mRNA expression in human MDA-MB-468 cells at 25 uM incubated at 48 hrs by qRT-PCR analysis; format: functional, cell-based
Procedure, shortened: as §1

[27] = target: T1, c-Myc/c-Max (Homo sapiens); experiment: Disruption of MYC-MAX heterodimerization in human MDA-MB-468 cells incubated for 12 hrs; format: cell-based
Procedure, shortened: as §2

Activity [7]: Active
IC50 [8]: 10.6 µM
IC50 [9]: 39.4 µM
Activity [16]: Active
IC50 [17]: 13.5 µM
Activity [21]: Active
Activity [22]: Active
Activity [27]: Active
Compound: N#Cc1cc2c(-c3ccc(Cl)cc3)nn(-c3ccccc3)c2[nH]c1=O
Activity [1]: Active
Activity [2]: Active
Activity [3]: 0.11%
Activity [4]: 11.3%
Activity [5]: Active
Activity [6]: Active
viability at 25 µM [10]: 85.5%
Activity [11]: Active
Activity [12]: Active
IC50 [13]: 15.2 µM
Activity [14]: Active
Activity [15]: Active
viability at 50 µM [18]: 77.2%
Activity [19]: Active
Activity [20]: Active
Activity [23]: Active
Activity [24]: Active
Activity [25]: Active
Activity [26]: Active
